Test results as given in ChEMBL document CHEMBL4049426, “Identification of the Clinical Candidate (R)-(1-(4-Fluorophenyl)-6-((1-methyl-1H-pyrazol-4-yl)sulfonyl)-4,4a,5,6,7,8-hexahydro-1H-pyrazolo[3,4-g]isoquinolin-4a-yl)(4-(trifluoromethyl)pyridin-2-yl)methanone (CORT125134): A Selective Glucocorticoid Receptor (GR) Antagonist” (J Med Chem, 2017).
Activity calls are given as the source filed them. No cut-off for these calls is given here.

Tests used:
[1] = Cmax in monkey plasma at 20 mg/kg, po measured up to 24 hrs by LC/MS analysis; type: ADME, organism-based, Macaca mulatta; set-up: dose 20 mg/kg, route oral; conditions: rhesus monkey
In short: (§1)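 Monkey i.v./p.o. study: oral 20mg/kg in 10% DMSO, 0.1% Tween 80, 0.5% hydroxypropylmethylcellulose in water; i.v. dose 1mg/kg.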

[2] = molecular target: T1, Glucocorticoid receptor (Homo sapiens, UniProt P04150); test: Antagonist activity at glucocorticoid receptor in human HepG2 cells assessed as inhibition of dexamethasone-induced tyrosine amino transferase activity preincubated for 30 mins followed by dexamethasone addition measured after 20 hrs; type: cell-based
T1 sequence (P04150 whole entry): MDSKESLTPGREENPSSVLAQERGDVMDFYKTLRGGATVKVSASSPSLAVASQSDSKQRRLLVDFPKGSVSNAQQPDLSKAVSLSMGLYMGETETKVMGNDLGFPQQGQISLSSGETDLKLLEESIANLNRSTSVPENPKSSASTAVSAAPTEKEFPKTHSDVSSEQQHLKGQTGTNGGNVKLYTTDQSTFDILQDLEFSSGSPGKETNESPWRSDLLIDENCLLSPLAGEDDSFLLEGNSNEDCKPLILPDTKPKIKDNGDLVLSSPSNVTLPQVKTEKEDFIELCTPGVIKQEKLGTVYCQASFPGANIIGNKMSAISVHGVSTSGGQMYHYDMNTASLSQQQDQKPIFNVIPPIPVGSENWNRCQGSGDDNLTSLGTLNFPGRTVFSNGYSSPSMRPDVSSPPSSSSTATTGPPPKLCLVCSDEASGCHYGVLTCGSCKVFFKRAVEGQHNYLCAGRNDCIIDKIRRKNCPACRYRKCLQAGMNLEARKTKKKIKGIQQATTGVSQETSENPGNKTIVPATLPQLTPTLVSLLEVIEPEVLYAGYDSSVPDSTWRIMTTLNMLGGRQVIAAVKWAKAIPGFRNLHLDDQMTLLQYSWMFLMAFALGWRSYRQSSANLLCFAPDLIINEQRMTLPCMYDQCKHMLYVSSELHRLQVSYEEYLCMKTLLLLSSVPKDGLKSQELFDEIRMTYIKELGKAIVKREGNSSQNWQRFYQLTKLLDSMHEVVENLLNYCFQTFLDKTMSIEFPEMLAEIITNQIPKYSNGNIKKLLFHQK

[3] = Cmax in Sprague-Dawley CD-1 rat plasma at 3 mg/kg, po administered as cassette dose via gavage measured up to 24 hrs by LC/MS analysis; type: ADME, organism-based; set-up: dose 3 mg/kg, route oral
In short: (§2)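 Three male Sprague Dawley CD-1 rats (220-250g) with jugular vein catheters; three test compounds plus a reference dosed together by oral gavage, 3mg/kg each, in DMSO:0.5% methylcellulose 10:90 (0.6mg/mL per compound), 5mL/kg. Plasma sampled pre-dose and at 0.25, 0.5, 1, 2, 4, 6, 8, 24 h; LC/MS.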

[4] = Oral bioavailability in Sprague-Dawley CD-1 rat plasma at 5 mg/kg administered through gavage measured up to 24 hrs by LC/MS analysis; type: ADME, organism-based
In short: (§3)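 Jugular-catheterized male Sprague Dawley CD-1 rats (220-250g). Oral arm: five rats, 5mg/kg gavage, 1mg/mL in DMSO:0.5% methylcellulose 10:90, 5mL/kg, sampled pre-dose and 0.25-24 h. i.v. arm: three rats, 1mg/kg, 0.5mg/mL in DMSO:PEG400:propylene glycol 10:45:45, sampled pre-dose and 0.08-24 h. Plasma by LC/MS.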

[5] = AUC in Sprague-Dawley CD-1 rat plasma at 3 mg/kg, po administered as cassette dose via gavage measured up to 24 hrs by LC/MS analysis; type: ADME, organism-based; set-up: time < 24 hr, dose 3 mg/kg, route oral; in short: as §2
[6] = AUC in Sprague-Dawley CD-1 rat plasma at 5 mg/kg, po administered through gavage measured up to 24 hrs by LC/MS analysis; type: ADME, organism-based; set-up: dose 5 mg/kg, time < 24 hr, route oral; in short: as §3
[7] = Oral bioavailability in monkey plasma at 20 mg/kg measured up to 24 hrs by LC/MS analysis; type: ADME, organism-based, Macaca mulatta; conditions: rhesus monkey; in short: as §1
[8] = AUC in monkey plasma at 20 mg/kg, po measured up to 24 hrs by LC/MS analysis; type: ADME, organism-based, Macaca mulatta; set-up: dose 20 mg/kg, time < 24 hr, route oral; conditions: rhesus monkey; in short: as §1
[9] = Cmax in Sprague-Dawley CD-1 rat plasma at 5 mg/kg, po administered through gavage measured up to 24 hrs by LC/MS analysis; type: ADME, organism-based; set-up: dose 5 mg/kg, route oral; in short: as §3
[10] = tested on: Rattus norvegicus; test: (§4) In vivo antagonist activity at glucocorticoid receptor in Sprague-Dawley rat assessed as reduction in cortisone-induced plasma glucose levels at 30 mg/kg, po bid via gavage for 6 days pretreated for 12 hrs followed by cortisone 21-acetate treatment measured 24 hrs after last cortisone 21-acetate treatment; type: functional, organism-based
In short: (§5)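 Male Sprague Dawley rats (200-250g), 3-day vehicle baseline, groups of eight. Compound as suspension in DMSO:Tween 80:0.5% HPMC 10:0.1:89.9, oral gavage twice daily for 6 days; cortisone 21-acetate 30mg/kg s.c. daily in 1% methylcellulose. Tail-vein blood 24 h after last cortisone (12 h after last compound); glucose by clinical reagent, insulin by ultrasensitive rat ELISA.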

[11] = tested on: Rattus norvegicus; test: as §4, with “rat cortisone model of exogenous Cushing's syndrome” for “rat”, “inhibition of” for “reduction in cortisone-induced”, “insulin” for “glucose”; type: functional, organism-based; in short: as §5

| Cmax [1] [ng/mL] | Ki [2] [nM] | Cmax [3] [ng/mL] | bioavailability [4] [%] | AUC at 24 h [5] [ng·h/mL] | AUC at 24 h [6] [ng·h/mL] | bioavailability [7] [%] | AUC at 24 h [8] [ng·h/mL] | Cmax [9] [ng/mL] | SMILES | inhibition [10] | inhibition [11] |
| --- | --- | --- | --- | --- | --- | --- | --- | --- | --- | --- | --- |
| 16 | 11 | 239 | 62 | 967 | 1560 | 1 | 217 | 528 | Cn1nccc1S(=O)(=O)N1CCC2=Cc3c(cnn3-c3ccc(F)cc3)C[C@]2(C(=O)c2cc(C(F)(F)F)ccn2)C1 | – | – |
| – | – | – | – | – | – | – | – | – | CC#C[C@]1(O)CC[C@H]2[C@@H]3CCC4=CC(=O)CCC4=C3[C@@H](c3ccc(N(C)C)cc3)C[C@@]21C | Active | Active |
